Where a SMILES comes first, the peptide text is derived from it.

The target of the first test is T1, High affinity immunoglobulin epsilon receptor subunit alpha (Homo sapiens, UniProt P12319).
T1 sequence (P12319 whole entry): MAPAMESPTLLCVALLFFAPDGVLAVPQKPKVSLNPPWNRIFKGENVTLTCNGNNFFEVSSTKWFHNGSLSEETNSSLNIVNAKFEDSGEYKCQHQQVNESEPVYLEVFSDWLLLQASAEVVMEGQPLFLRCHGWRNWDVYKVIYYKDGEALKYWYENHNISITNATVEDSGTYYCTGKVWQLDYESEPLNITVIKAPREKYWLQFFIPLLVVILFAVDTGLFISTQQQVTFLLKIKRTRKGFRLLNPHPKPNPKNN
Description: Binding affinity towards Fc-epsilon RI-alpha human mast cell receptor was determined. The method, boiled down:
(§1)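 Competitive fluorescence polarization: FcεRIα subunit of human IgE receptor expressed in insect cells (7 nM) with fluorescein-labelled MCD peptide tracer (4 nM) in PBS pH 7.4, unlabelled peptide 7–500 μM, 25 °C 5 min. Ex 485/em 535 nm, mP; tracer-alone background subtracted; mean of many consecutive readings; IC50 by nonlinear regression.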
The term IC50 denotes the concentration that gives 50% inhibition. Lower therefore signals greater potency. Regarding `CC[C@H](C)[C@H](N)C(=O)N[C@@H](C)C(=O)N[C@@H](CS)C(=O)N[C@@H](CC(N)=O)C(=O)N[C@@H](CS)C(=O)N[C@@H](CCCCN)C(=O)N[C@@H](CCCN=C(N)N)C(=O)N[C@@H](Cc1c[nH]cn1)C(=O)N[C@H](C(=O)N[C@H](C(=O)N[C@@H](CCCCN)C(=O)N1CCC[C@H]1C(=O)N[C@@H](Cc1c[nH]cn1)C(=O)N[C@H](C(=O)N[C@@H](CS)C(=O)N[C@@H](CCCN=C(N)N)C(=O)N[C@@H](CCCCN)C(=O)N[C@H](C(=O)N[C@@H](CS)C(=O)NCC(=O)N[C@@H](CCCCN)C(=O)N[C@@H](CC(N)=O)C(N)=O)[C@@H](C)CC)[C@@H](C)CC)[C@@H](C)CC)C(C)C` (H-IACNCKRHVIKPHICRKICGKN-NH2), the IC50 came out at 82 µM. Still for that read-out and setting: under `CC[C@H](C)[C@H](N)C(=O)N[C@@H](CCCCN)C(=O)N[C@@H](CS)C(=O)N[C@@H](CC(N)=O)C(=O)N[C@@H](CS)C(=O)N[C@@H](C)C(=O)N[C@@H](CCCNC(=N)N)C(=O)N[C@@H](Cc1cnc[nH]1)C(=O)N[C@H](C(=O)N[C@H](C(=O)N[C@@H](CCCCN)C(=O)N1CCC[C@H]1C(=O)N[C@@H](Cc1cnc[nH]1)C(=O)N[C@H](C(=O)N[C@@H](CS)C(=O)N[C@@H](CCCNC(=N)N)C(=O)N[C@@H](CCCCN)C(=O)N[C@H](C(=O)N[C@@H](CS)C(=O)NCC(=O)N[C@@H](CCCCN)C(=O)N[C@@H](CC(N)=O)C(N)=O)[C@@H](C)CC)[C@@H](C)CC)[C@@H](C)CC)C(C)C` (H-IKCNCARHVIKPHICRKICGKN-NH2) stands 71 µM; under `CC[C@H](C)[C@H](N)C(=O)N[C@@H](CCCCN)C(=O)N[C@@H](CS)C(=O)N[C@@H](CC(N)=O)C(=O)N[C@@H](CS)C(=O)N[C@@H](CCCCN)C(=O)N[C@@H](CCCNC(=N)N)C(=O)N[C@@H](Cc1cnc[nH]1)C(=O)N[C@H](C(=O)N[C@H](C(=O)N[C@@H](C)C(=O)N1CCC[C@H]1C(=O)N[C@@H](Cc1cnc[nH]1)C(=O)N[C@H](C(=O)N[C@@H](CS)C(=O)N[C@@H](CCCNC(=N)N)C(=O)N[C@@H](CCCCN)C(=O)N[C@H](C(=O)N[C@@H](CS)C(=O)NCC(=O)N[C@@H](CCCCN)C(=O)N[C@@H](CC(N)=O)C(N)=O)[C@@H](C)CC)[C@@H](C)CC)[C@@H](C)CC)C(C)C` (H-IKCNCKRHVIAPHICRKICGKN-NH2), 153 µM; under `CC[C@H](C)[C@H](N)C(=O)N[C@@H](CCCCN)C(=O)N[C@@H](CS)C(=O)N[C@@H](CC(N)=O)C(=O)N[C@@H](CS)C(=O)N[C@@H](CCCCN)C(=O)N[C@@H](CCCNC(=N)N)C(=O)N[C@@H](Cc1cnc[nH]1)C(=O)N[C@H](C(=O)N[C@H](C(=O)N[C@@H](CCCCN)C(=O)N1CCC[C@H]1C(=O)N[C@@H](Cc1cnc[nH]1)C(=O)N[C@H](C(=O)N[C@@H](CS)C(=O)N[C@@H](CCCNC(=N)N)C(=O)N[C@@H](C)C(=O)N[C@H](C(=O)N[C@@H](CS)C(=O)NCC(=O)N[C@@H](CCCCN)C(=O)N[C@@H](CC(N)=O)C(N)=O)[C@@H](C)CC)[C@@H](C)CC)[C@@H](C)CC)C(C)C` (H-IKCNCKRHVIKPHICRAICGKN-NH2), 153 µM. In turn, `CC[C@H](C)[C@H](N)C(=O)N[C@@H](CCCCN)C(=O)N[C@@H](CS)C(=O)N[C@@H](CC(N)=O)C(=O)N[C@@H](CS)C(=O)N[C@@H](CCCCN)C(=O)N[C@@H](CCCN=C(N)N)C(=O)N[C@@H](Cc1c[nH]cn1)C(=O)N[C@H](C(=O)N[C@H](C(=O)N[C@@H](CCCCN)C(=O)N1CCC[C@H]1C(=O)N[C@@H](Cc1c[nH]cn1)C(=O)N[C@H](C(=O)N[C@@H](CS)C(=O)N[C@@H](CCCN=C(N)N)C(=O)N[C@@H](CCCCN)C(=O)N[C@H](C(=O)N[C@@H](CS)C(=O)NCC(=O)N[C@@H](C)C(=O)N[C@@H](CC(N)=O)C(N)=O)[C@@H](C)CC)[C@@H](C)CC)[C@@H](C)CC)C(C)C` (H-IKCNCKRHVIKPHICRKICGAN-NH2) displayed a 50% inhibitory concentration (IC50) of 153 µM.

For the next test, the target named is T1, High affinity immunoglobulin epsilon receptor subunit alpha. Description: Binding affinity towards Fc-epsilon RI-alpha mast cell receptor human mast cell receptor was determined. A digest of the protocol: as §1
`CC[C@H](C)[C@H](N)C(=O)N[C@@H](CCCCN)C(=O)N[C@@H](CS)C(=O)N[C@@H](CC(N)=O)C(=O)N[C@@H](CS)C(=O)N[C@@H](CCCCN)C(=O)N[C@@H](CCCN=C(N)N)C(=O)N[C@@H](Cc1c[nH]cn1)C(=O)N[C@H](C(=O)N[C@H](C(=O)N[C@@H](CCCCN)C(=O)N1CCC[C@H]1C(=O)N[C@@H](Cc1c[nH]cn1)C(=O)N[C@H](C(=O)N[C@@H](CS)C(=O)N[C@@H](CCCN=C(N)N)C(=O)N[C@@H](CCCCN)C(=O)N[C@H](C(=O)N[C@@H](CS)C(=O)NCC(=O)N[C@@H](CCCCN)C(=O)N[C@@H](CC(N)=O)C(N)=O)[C@@H](C)CC)[C@@H](C)CC)[C@@H](C)CC)C(C)C` (H-IKCNCKRHVIKPHICRKICGKN-NH2) displayed an IC50 of 114 µM.

A further test is filed under the species Rattus norvegicus. Description: Concentration of peptide at 50% maximal histamine release at concentration 10e-5 M. It is filed as functional. The method, boiled down: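 Rat peritoneal mast cells (Sprague–Dawley) lavaged into carbonate- and divalent-cation-free Tyrode's with 15 mM Hepes pH 7.2, 0.1% BSA, purified on Accudenz gradient; (1–2) × 10^3 cells/well with peptide, 37 °C 20 min. Residual cellular histamine freed by Triton X-100 then TFA, measured fluorometrically with phthalaldehyde/NaOH; n = 6; nonlinear regression.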
`CC[C@H](C)[C@H](N)C(=O)N[C@@H](CCCCN)C(=O)N[C@@H](CS)C(=O)N[C@@H](CC(N)=O)C(=O)N[C@@H](CS)C(=O)N[C@@H](C)C(=O)N[C@@H](CCCN=C(N)N)C(=O)N[C@@H](Cc1c[nH]cn1)C(=O)N[C@H](C(=O)N[C@H](C(=O)N[C@@H](CCCCN)C(=O)N1CCC[C@H]1C(=O)N[C@@H](Cc1c[nH]cn1)C(=O)N[C@H](C(=O)N[C@@H](CS)C(=O)N[C@@H](CCCN=C(N)N)C(=O)N[C@@H](CCCCN)C(=O)N[C@H](C(=O)N[C@@H](CS)C(=O)NCC(=O)N[C@@H](CCCCN)C(=O)N[C@@H](CC(N)=O)C(N)=O)[C@@H](C)CC)[C@@H](C)CC)[C@@H](C)CC)C(C)C` (H-IKCNCARHVIKPHICRKICGKN-NH2): the ED50 came to 12.54.

`CC[C@H](C)[C@H](N)C(=O)N[C@@H](CCCCN)C(=O)N[C@@H](CS)C(=O)N[C@@H](CC(N)=O)C(=O)N[C@@H](CS)C(=O)N[C@@H](CCCCN)C(=O)N[C@@H](CCCN=C(N)N)C(=O)N[C@@H](Cc1c[nH]cn1)C(=O)N[C@H](C(=O)N[C@H](C(=O)N[C@@H](C)C(=O)N1CCC[C@H]1C(=O)N[C@@H](Cc1c[nH]cn1)C(=O)N[C@H](C(=O)N[C@@H](CS)C(=O)N[C@@H](CCCN=C(N)N)C(=O)N[C@@H](CCCCN)C(=O)N[C@H](C(=O)N[C@@H](CS)C(=O)NCC(=O)N[C@@H](CCCCN)C(=O)N[C@@H](CC(N)=O)C(N)=O)[C@@H](C)CC)[C@@H](C)CC)[C@@H](C)CC)C(C)C` (H-IKCNCKRHVIAPHICRKICGKN-NH2) showed an ED50 of 1.07. Regarding `CC[C@H](C)[C@H](N)C(=O)N[C@@H](CCCCN)C(=O)N[C@@H](CS)C(=O)N[C@@H](CC(N)=O)C(=O)N[C@@H](CS)C(=O)N[C@@H](CCCCN)C(=O)N[C@@H](CCCN=C(N)N)C(=O)N[C@@H](Cc1c[nH]cn1)C(=O)N[C@H](C(=O)N[C@H](C(=O)N[C@@H](CCCCN)C(=O)N1CCC[C@H]1C(=O)N[C@@H](Cc1c[nH]cn1)C(=O)N[C@H](C(=O)N[C@@H](CS)C(=O)N[C@@H](CCCN=C(N)N)C(=O)N[C@@H](C)C(=O)N[C@H](C(=O)N[C@@H](CS)C(=O)NCC(=O)N[C@@H](CCCCN)C(=O)N[C@@H](CC(N)=O)C(N)=O)[C@@H](C)CC)[C@@H](C)CC)[C@@H](C)CC)C(C)C` (H-IKCNCKRHVIKPHICRAICGKN-NH2), the ED50 is given as 0.77.

Source of the values: ChEMBL document CHEMBL1145832, “Histamine-releasing activity and binding to the FcepsilonRI alpha human mast cell receptor subunit of mast cell degranulating peptide analogues with alanine substitutions” (J Med Chem, 2003).
